Measurements as given in ChEMBL document CHEMBL1134791, “2- and 3-substituted 1,4-naphthoquinone derivatives as subversive substrates of trypanothione reductase and lipoamide dehydrogenase from Trypanosoma cruzi: synthesis and correlation between redox cycling activities and in vitro cytotoxicity” (J Med Chem, 2001).

Assays:
[1] = substrate: CC1=C(CCCCCC(=O)NCCCCNCCCNC(=O)CCCCCC2=C(C)C(=O)c3ccccc3C2=O)C(=O)c2ccccc2C1=O; test: (§1) The Michaelis-Menten constant for NADPH oxidation by TcTR (Trypanosoma cruzi trypanothione reductase)
In short: (§2)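 Recombinant TcTR (0.6 U) in 20 mM Hepes, 1 mM EDTA, 0.15 M KCl, pH 7.25 at 22 °C, with 200 µM NADPH and naphthoquinone at five concentrations (0–100 µM) in 1% DMSO. NADPH oxidation at 340 nm; intrinsic oxidase rate not subtracted. Km and Vmax from nonlinear Michaelis–Menten fit; kcat and kcat/Km calculated.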

[2] = substrate: CC1=C(CCCCC(=O)NCCCNCCCNC(=O)CCCCC2=C(C)C(=O)c3ccccc3C2=O)C(=O)c2ccccc2C1=O; test: as §1; in short: as §2
[3] = substrate: CC1=C(CCCCCC(=O)NCCCN2CCN(CCCNC(=O)CCCCCC3=C(C)C(=O)c4cccc(O)c4C3=O)CC2)C(=O)c2c(O)cccc2C1=O; test: as §1; in short: as §2
[4] = substrate: CC1=C(CCCCC(=O)NCCCN2CCN(CCCNC(=O)CCCCC3=C(C)C(=O)c4ccccc4C3=O)CC2)C(=O)c2ccccc2C1=O; test: as §1; in short: as §2
[5] = substrate: CC1=C(CCCCCC(=O)NCCCNCCCNC(=O)CCCCCC2=C(C)C(=O)c3ccccc3C2=O)C(=O)c2ccccc2C1=O; test: as §1; in short: as §2
[6] = substrate: CC1=C(CCCCC(=O)NCCCCNCCCNC(=O)CCCCC2=C(C)C(=O)c3ccccc3C2=O)C(=O)c2ccccc2C1=O; test: as §1; in short: as §2
[7] = substrate: CC1=CC(=O)c2ccccc2C1=O; test: as §1; in short: as §2
[8] = substrate: CC1=C(CCC(=O)NCCCNCCCNC(=O)CCC2=C(C)C(=O)c3cccc(O)c3C2=O)C(=O)c2c(O)cccc2C1=O; test: as §1; in short: as §2
[9] = substrate: CC1=C(CCCCC(=O)NCCCCNCCCNC(=O)CCCCC2=C(C)C(=O)c3cccc(O)c3C2=O)C(=O)c2c(O)cccc2C1=O; test: as §1; in short: as §2
[10] = substrate: CC1=C(CCCCCC(=O)NCCCNCCCNC(=O)CCCCCC2=C(C)C(=O)c3cccc(O)c3C2=O)C(=O)c2c(O)cccc2C1=O; test: as §1; in short: as §2
[11] = substrate: CC1=C(CCC(=O)NCCCCNCCCNC(=O)CCC2=C(C)C(=O)c3cccc(O)c3C2=O)C(=O)c2c(O)cccc2C1=O; test: as §1; in short: as §2
[12] = substrate: CC1=C(CCCCC(=O)NCCCNCCCNC(=O)CCCCC2=C(C)C(=O)c3cccc(O)c3C2=O)C(=O)c2c(O)cccc2C1=O; test: as §1; in short: as §2
[13] = substrate: CC1=C(CCCC(=O)NCCCNCCCNC(=O)CCCC2=C(C)C(=O)c3ccccc3C2=O)C(=O)c2ccccc2C1=O; test: as §1; in short: as §2
[14] = substrate: CC1=C(CCCC(=O)NCCCCNCCCNC(=O)CCCC2=C(C)C(=O)c3ccccc3C2=O)C(=O)c2ccccc2C1=O; test: as §1; in short: as §2
[15] = substrate: CC1=C(CCCCC(=O)NCCCN2CCN(CCCNC(=O)CCCCC3=C(C)C(=O)c4cccc(O)c4C3=O)CC2)C(=O)c2c(O)cccc2C1=O; test: as §1; in short: as §2
[16] = substrate: CC1=C(CCC(=O)NCCCN2CCN(CCCNC(=O)CCC3=C(C)C(=O)c4ccccc4C3=O)CC2)C(=O)c2ccccc2C1=O; test: as §1; in short: as §2
[17] = substrate: CC1=CC(=O)c2c(O)cccc2C1=O; test: as §1; in short: as §2
[18] = substrate: CC1=C(CCCCCC(=O)NCCCN2CCN(CCCNC(=O)CCCCCC3=C(C)C(=O)c4ccccc4C3=O)CC2)C(=O)c2ccccc2C1=O; test: as §1; in short: as §2
[19] = substrate: CC1=C(CCCC(=O)NCCCN2CCN(CCCNC(=O)CCCC3=C(C)C(=O)c4ccccc4C3=O)CC2)C(=O)c2ccccc2C1=O; test: as §1; in short: as §2
[20] = substrate: CC1=C(CCCC(=O)NCCCCNCCCNC(=O)CCCC2=C(C)C(=O)c3cccc(O)c3C2=O)C(=O)c2c(O)cccc2C1=O; test: as §1; in short: as §2
[21] = substrate: CC1=C(CCC(=O)NCCCN2CCN(CCCNC(=O)CCC3=C(C)C(=O)c4cccc(O)c4C3=O)CC2)C(=O)c2c(O)cccc2C1=O; test: as §1; in short: as §2
[22] = substrate: CC1=C(CCC(=O)NCCCNCCCNC(=O)CCC2=C(C)C(=O)c3ccccc3C2=O)C(=O)c2ccccc2C1=O; test: as §1; in short: as §2
[23] = substrate: CC1=C(CCCCCC(=O)NCCCCNCCCNC(=O)CCCCCC2=C(C)C(=O)c3cccc(O)c3C2=O)C(=O)c2c(O)cccc2C1=O; test: as §1; in short: as §2
[24] = substrate: CC1=C(CCCC(=O)NCCCN2CCN(CCCNC(=O)CCCC3=C(C)C(=O)c4cccc(O)c4C3=O)CC2)C(=O)c2c(O)cccc2C1=O; test: as §1; in short: as §2
[25] = substrate: CC1=C(CCC(=O)NCCCCNCCCNC(=O)CCC2=C(C)C(=O)c3ccccc3C2=O)C(=O)c2ccccc2C1=O; test: as §1; in short: as §2
[26] = substrate: CC1=C(CCCC(=O)NCCCNCCCNC(=O)CCCC2=C(C)C(=O)c3cccc(O)c3C2=O)C(=O)c2c(O)cccc2C1=O; test: as §1; in short: as §2
[27] = substrate: CC1=C(CCC(=O)NCCCCNCCCNC(=O)CCC2=C(C)C(=O)c3cccc(O)c3C2=O)C(=O)c2c(O)cccc2C1=O; test: Vmax is the maximum velocity of the TcTR (Trypanosoma cruzi trypanothione reductase) catalyzed NADPH oxidation.
[28] = substrate: CC1=C(CCCCC(=O)NCCCNCCCNC(=O)CCCCC2=C(C)C(=O)c3cccc(O)c3C2=O)C(=O)c2c(O)cccc2C1=O; test: as above
[29] = substrate: CC1=C(CCCC(=O)NCCCNCCCNC(=O)CCCC2=C(C)C(=O)c3ccccc3C2=O)C(=O)c2ccccc2C1=O; test: as above
[30] = substrate: CC1=C(CCCC(=O)NCCCCNCCCNC(=O)CCCC2=C(C)C(=O)c3ccccc3C2=O)C(=O)c2ccccc2C1=O; test: as above
[31] = substrate: CC1=C(CCC(=O)NCCCN2CCN(CCCNC(=O)CCC3=C(C)C(=O)c4cccc(O)c4C3=O)CC2)C(=O)c2c(O)cccc2C1=O; test: as above

B1: Trypanothione reductase (Trypanosoma cruzi), P28593 (protein)
chain: MMSKIFDLVVIGAGSGGLEAAWNAATLYKKRVAVIDVQMVHGPPFFSALGGTCVNVGCVPKKLMVTGAQYMEHLRESAGFGWEFDRTTLRAEWKKLIAVKDEAVLNINKSYEEMFRDTEGLEFFLGWGSLESKNVVNVRESADPASAVKERLETENILLASGSWPHMPNIPGIEHCISSNEAFYLPEPPRRVLTVGGGFISVEFAGIFNAYKPKDGQVTLCYRGEMILRGFDHTLREELTKQLTANGIQILTKENPAKVELNADGSKSVTFESGKKMDFDLVMMAIGRSPRTKDLQLQNAGVMIKNGGVQVDEYSRTNVSNIYAIGDVTNRVMLTPVAINEAAALVDTVFGTNPRKTDHTRVASAVFSIPPIGTCGLIEEVASKRYEVVAVYLSSFTPLMHNISGSKYKTFVAKIITNHSDGTVLGVHLLGDNAPEIIQGVGICLKLNAKISDFYNTIGVHPTSAEELCSMRTPSYYYVKGEKMEKPSEASL
Km [1]: 21 µM | Km [2]: 37 µM | Km [3]: 8 µM | Km [4]: 16 µM | Km [5]: 3 µM | Km [6]: 16 µM | Km [7]: 21 µM | Km [8]: 230 µM | Km [9]: 20 µM | Km [10]: 28 µM | Km [11]: 48 µM | Km [12]: 28 µM | Km [13]: 23 µM | Km [14]: 74 µM | Km [15]: 17 µM | Km [16]: 14 µM | Km [17]: 15 µM | Km [18]: 12 µM | Km [19]: 12 µM | Km [20]: 93 µM | Km [21]: 78 µM | Km [22]: 47 µM | Km [23]: 37 µM | Km [24]: 52 µM | Km [25]: 30 µM | Km [26]: 55 µM | Vmax (µM min-1 mg-1) [27]: 4.44 | Vmax [28]: 3.83 µM/min/mg | Vmax [29]: 0.45 µM/min/mg | Vmax [30]: 2.04 µM/min/mg | Vmax [31]: 4.74 µM/min/mg
